# Assays:
# [1] = Cytotoxicity against human HepG2.2.15 cells assessed as cell death after 9 days by MTT assay; format: cell-based, HepG2 2.2.15
# Summary of the method: (§1)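 HepG2.2.15 cells (MEM, 10% FBS, 380 µg/ml G418, 37 °C, 5% CO2) seeded at 1×10^5 cells/ml, cultured 24 h, then exposed to various drug concentrations; drug-containing medium renewed every 3 d. OD read at 450 nm after 9 days; percent cell death calculated; CC50 = concentration killing 50% of cells. Means of at least two experiments.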
# Hepatitis B virus [2] = test: Antiviral activity against Hepatitis B virus infected in human HepG2.2.15 cells assessed as inhibition of HBsAg secretion by ELISA; format: functional, organism-based; settings: HepG2 2.2.15
# Summary of the method: (§2)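 HepG2.2.15 cells (MEM, 10% FBS, 380 µg/ml G418) seeded at 1×10^5 cells/ml, held 24 h at 37 °C, then treated with various drug concentrations; medium with drug renewed every 3 d for up to 9 d. Culture medium sampled on days 3, 6 and 9, stored at -20 °C, and assayed for secreted antigen. Lamivudine as positive control; IC50 = 50% inhibition of secretion; means of at least two experiments.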
# [3] = Selectivity index, ratio of CC50 for human HepG2.2.15 cells to IC50 for Hepatitis B virus infected in human HepG2.2.15 cells assessed as inhibition of HBsAg secretion; format: functional
# Summary of the method: (§3)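 Selectivity index computed as CC50/IC50, with CC50 from cell death of HepG2.2.15 cells after 9 days of treatment (OD 450 nm) and IC50 from 50% inhibition of HBeAg or HBsAg secretion in the same cells; medium with drug renewed every 3 d.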
# Hepatitis B virus [4] = test: Antiviral activity against Hepatitis B virus infected in human HepG2.2.15 cells assessed as inhibition of HBeAg secretion by ELISA; format: functional, organism-based; settings: HepG2 2.2.15; summary of the method: as §2
# [5] = Selectivity index, ratio of CC50 for human HepG2.2.15 cells to IC50 for Hepatitis B virus infected in human HepG2.2.15 cells assessed as inhibition of HBeAg secretion; format: functional; summary of the method: as §3
# Hepatitis B virus [6] = test: Antiviral activity against Hepatitis B virus infected in human HepG2.2.15 cells assessed as inhibition of HBsAg secretion at 300 uM after 3 days by ELISA; format: functional; settings: HepG2 2.2.15, 72 h; summary of the method: as §2
# Hepatitis B virus [7] = test: Antiviral activity against Hepatitis B virus infected in human HepG2.2.15 cells assessed as inhibition of HBsAg secretion at 150 uM after 3 days by ELISA; format: functional; settings: HepG2 2.2.15, 72 h; summary of the method: as §2
# Hepatitis B virus [8] = test: Antiviral activity against Hepatitis B virus infected in human HepG2.2.15 cells assessed as inhibition of HBsAg secretion at 75 uM after 3 days by ELISA; format: functional; settings: HepG2 2.2.15, 72 h; summary of the method: as §2
# Hepatitis B virus [9] = test: Antiviral activity against Hepatitis B virus infected in human HepG2.2.15 cells assessed as inhibition of HBsAg secretion at 300 uM after 6 days by ELISA; format: functional; settings: HepG2 2.2.15, 144 h; summary of the method: as §2
# Hepatitis B virus [10] = test: Antiviral activity against Hepatitis B virus infected in human HepG2.2.15 cells assessed as inhibition of HBsAg secretion at 150 uM after 6 days by ELISA; format: functional; settings: HepG2 2.2.15, 144 h; summary of the method: as §2
# Hepatitis B virus [11] = test: Antiviral activity against Hepatitis B virus infected in human HepG2.2.15 cells assessed as inhibition of HBsAg secretion at 75 uM after 6 days by ELISA; format: functional; settings: HepG2 2.2.15, 144 h; summary of the method: as §2
# Hepatitis B virus [12] = test: Antiviral activity against Hepatitis B virus infected in human HepG2.2.15 cells assessed as inhibition of HBsAg secretion at 37.5 uM after 6 days by ELISA; format: functional; settings: HepG2 2.2.15, 144 h; summary of the method: as §2
# Hepatitis B virus [13] = test: Antiviral activity against Hepatitis B virus infected in human HepG2.2.15 cells assessed as inhibition of HBsAg secretion at 300 uM after 9 days by ELISA; format: functional; settings: HepG2 2.2.15, 216 h; summary of the method: as §2
# Hepatitis B virus [14] = test: Antiviral activity against Hepatitis B virus infected in human HepG2.2.15 cells assessed as inhibition of HBsAg secretion at 150 uM after 9 days by ELISA; format: functional; settings: HepG2 2.2.15, 216 h; summary of the method: as §2
# Hepatitis B virus [15] = test: Antiviral activity against Hepatitis B virus infected in human HepG2.2.15 cells assessed as inhibition of HBsAg secretion at 75 uM after 9 days by ELISA; format: functional; settings: HepG2 2.2.15, 216 h; summary of the method: as §2
# Hepatitis B virus [16] = test: Antiviral activity against Hepatitis B virus infected in human HepG2.2.15 cells assessed as inhibition of HBsAg secretion at 37.5 uM after 9 days by ELISA; format: functional; settings: HepG2 2.2.15, 216 h; summary of the method: as §2
# Hepatitis B virus [17] = test: Antiviral activity against Hepatitis B virus infected in human HepG2.2.15 cells assessed as cell survival at 300 uM after 9 days (reference value: 100%); format: functional; settings: HepG2 2.2.15, 216 h; summary of the method: as §1
# Hepatitis B virus [18] = test: Antiviral activity against Hepatitis B virus infected in human HepG2.2.15 cells assessed as cell survival at 150 uM after 9 days (reference value: 100%); format: functional; settings: HepG2 2.2.15, 216 h; summary of the method: as §1
# Hepatitis B virus [19] = test: Antiviral activity against Hepatitis B virus infected in human HepG2.2.15 cells assessed as cell survival at 75 uM after 9 days (reference value: 100%); format: functional; settings: HepG2 2.2.15, 216 h; summary of the method: as §1
# Hepatitis B virus [20] = test: Antiviral activity against Hepatitis B virus infected in human HepG2.2.15 cells assessed as cell survival at 37.5 uM after 9 days (reference value: 100%); format: functional; settings: HepG2 2.2.15, 216 h; summary of the method: as §1
# Hepatitis B virus [21] = test: Antiviral activity against Hepatitis B virus infected in human HepG2.2.15 cells assessed as inhibition of HBeAg secretion at 300 uM after 3 days by ELISA; format: functional; settings: HepG2 2.2.15, 72 h; summary of the method: as §2
# Hepatitis B virus [22] = test: Antiviral activity against Hepatitis B virus infected in human HepG2.2.15 cells assessed as inhibition of HBeAg secretion at 150 uM after 3 days by ELISA; format: functional; settings: HepG2 2.2.15, 72 h; summary of the method: as §2
# Hepatitis B virus [23] = test: Antiviral activity against Hepatitis B virus infected in human HepG2.2.15 cells assessed as inhibition of HBeAg secretion at 75 uM after 3 days by ELISA; format: functional; settings: HepG2 2.2.15, 72 h; summary of the method: as §2
# Hepatitis B virus [24] = test: Antiviral activity against Hepatitis B virus infected in human HepG2.2.15 cells assessed as inhibition of HBeAg secretion at 37.5 uM after 3 days by ELISA; format: functional; settings: HepG2 2.2.15, 72 h; summary of the method: as §2
# Hepatitis B virus [25] = test: Antiviral activity against Hepatitis B virus infected in human HepG2.2.15 cells assessed as inhibition of HBeAg secretion at 300 uM after 6 days by ELISA; format: functional; settings: HepG2 2.2.15, 144 h; summary of the method: as §2
# Hepatitis B virus [26] = test: Antiviral activity against Hepatitis B virus infected in human HepG2.2.15 cells assessed as inhibition of HBeAg secretion at 150 uM after 6 days by ELISA; format: functional; settings: HepG2 2.2.15, 144 h; summary of the method: as §2
# Hepatitis B virus [27] = test: Antiviral activity against Hepatitis B virus infected in human HepG2.2.15 cells assessed as inhibition of HBeAg secretion at 75 uM after 6 days by ELISA; format: functional; settings: HepG2 2.2.15, 144 h; summary of the method: as §2
# Hepatitis B virus [28] = test: Antiviral activity against Hepatitis B virus infected in human HepG2.2.15 cells assessed as inhibition of HBeAg secretion at 37.5 uM after 6 days by ELISA; format: functional; settings: HepG2 2.2.15, 144 h; summary of the method: as §2
# Hepatitis B virus [29] = test: Antiviral activity against Hepatitis B virus infected in human HepG2.2.15 cells assessed as inhibition of HBeAg secretion at 300 uM after 9 days by ELISA; format: functional; settings: HepG2 2.2.15, 216 h; summary of the method: as §2
# Hepatitis B virus [30] = test: Antiviral activity against Hepatitis B virus infected in human HepG2.2.15 cells assessed as inhibition of HBeAg secretion at 150 uM after 9 days by ELISA; format: functional; settings: HepG2 2.2.15, 216 h; summary of the method: as §2
# Hepatitis B virus [31] = test: Antiviral activity against Hepatitis B virus infected in human HepG2.2.15 cells assessed as inhibition of HBeAg secretion at 75 uM after 9 days by ELISA; format: functional; settings: HepG2 2.2.15, 216 h; summary of the method: as §2
# Hepatitis B virus [32] = test: Antiviral activity against Hepatitis B virus infected in human HepG2.2.15 cells assessed as inhibition of HBeAg secretion at 37.5 uM after 9 days by ELISA; format: functional; settings: HepG2 2.2.15, 216 h; summary of the method: as §2
smiles,measurement,setting,value
O/N=C/c1cccs1 [2-THIOPHENECARBOXALDEHYDE OXIME],CC50 at 216 h,[1],562 µM
same,IC50,Hepatitis B virus [2],354 µM
same,Ratio CC50/IC50,[3],1.59
same,IC50,Hepatitis B virus [4],431 µM
same,Ratio CC50/IC50,[5],1.3
COc1cc(C=O)cc2c1OCO2,CC50 at 216 h,[1],1080 µM
O/N=C/c1ccco1,CC50 at 216 h,[1],475 µM
same,IC50,Hepatitis B virus [2],480 µM
same,Ratio CC50/IC50,[3],1.01
same,IC50,Hepatitis B virus [4],519 µM
same,Ratio CC50/IC50,[5],0.91
O=Cc1ccc2c(c1)OCO2 [PIPERONAL],CC50 at 216 h,[1],1290 µM
COc1cc(/C=C/C(=O)O/N=C/c2ccccn2)cc(OC)c1OC,CC50 at 216 h,[1],787 µM
same,IC50,Hepatitis B virus [2],143 µM
same,Ratio CC50/IC50,[3],5.52
same,IC50,Hepatitis B virus [4],150 µM
same,Ratio CC50/IC50,[5],5.25
same,inhibition at 300 µM,Hepatitis B virus [6],15.1%
same,inhibition at 150 µM,Hepatitis B virus [7],8.39%
same,inhibition at 75 µM,Hepatitis B virus [8],2.96%
same,inhibition at 300 µM,Hepatitis B virus [9],40.5%
same,inhibition at 150 µM,Hepatitis B virus [10],29.6%
same,inhibition at 75 µM,Hepatitis B virus [11],17.2%
same,inhibition at 37.5 µM,Hepatitis B virus [12],12.7%
same,inhibition at 300 µM,Hepatitis B virus [13],66.7%
same,inhibition at 150 µM,Hepatitis B virus [14],47.3%
same,inhibition at 75 µM,Hepatitis B virus [15],39.2%
same,inhibition at 37.5 µM,Hepatitis B virus [16],24.1%
same,viability at 300 µM,Hepatitis B virus [17],89%
same,viability at 150 µM,Hepatitis B virus [18],98.1%
same,viability at 75 µM,Hepatitis B virus [19],107%
same,viability at 37.5 µM,Hepatitis B virus [20],108%
same,inhibition at 300 µM,Hepatitis B virus [21],34.2%
same,inhibition at 150 µM,Hepatitis B virus [22],28.2%
same,inhibition at 75 µM,Hepatitis B virus [23],20.3%
same,inhibition at 37.5 µM,Hepatitis B virus [24],13.4%
same,inhibition at 300 µM,Hepatitis B virus [25],53.6%
same,inhibition at 150 µM,Hepatitis B virus [26],35.1%
same,inhibition at 75 µM,Hepatitis B virus [27],29.2%
same,inhibition at 37.5 µM,Hepatitis B virus [28],21.4%
same,inhibition at 300 µM,Hepatitis B virus [29],61.1%
same,inhibition at 150 µM,Hepatitis B virus [30],47.9%
same,inhibition at 75 µM,Hepatitis B virus [31],41.2%
same,inhibition at 37.5 µM,Hepatitis B virus [32],30.2%
"COc1ccc(C=O)cc1OC [3,4-DIMETHOXYBENZALDEHYDE]",CC50 at 216 h,[1],> 1500 µM
"COc1ccc(/C=C/C(=O)O)cc1OC [O,O'-DIMETHYLCAFFEIC ACID]",CC50 at 216 h,[1],535 µM
same,IC50,Hepatitis B virus [2],> 600 µM
same,Ratio CC50/IC50,[3],<0.89
same,IC50,Hepatitis B virus [4],> 600 µM
same,Ratio CC50/IC50,[5],<0.89

# — ChEMBL document CHEMBL3576819, “Design, synthesis, biological evaluation and molecular docking studies of phenylpropanoid derivatives as potent anti-hepatitis B virus agents” (Eur J Med Chem, 2015)
